# Source: PubChem (Johns Hopkins Ion Channel Center)
# The list is not random: actives were taken first. Their share in the collection is about 3.5%.
# RGS4 block: RGS4 inhibitors, primary screen, cell-based, HEK293 M3R inducible RGS4, calcium flux; B-score at 10 µM; Regulator of G-protein signaling 4 (Homo sapiens), P49798; Fluo-4 calcium flux; hits give high values; triggered by carbachol at its EC20; 310,000 compounds, 0.45% hits;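 active means B-score, a plate-corrected calcium signal, over three deviations above library mean, with baseline fluorescence within five deviations of library mean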;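 further: RGS4 expression induced by doxycycline in cells with stable M3 receptor; B-score is computed from the integrated fluorescence ratio over baseline after carbachol; higher B-score means a larger calcium signal and so more RGS4 inhibition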
# Target sequence (P49798 whole entry, looked up): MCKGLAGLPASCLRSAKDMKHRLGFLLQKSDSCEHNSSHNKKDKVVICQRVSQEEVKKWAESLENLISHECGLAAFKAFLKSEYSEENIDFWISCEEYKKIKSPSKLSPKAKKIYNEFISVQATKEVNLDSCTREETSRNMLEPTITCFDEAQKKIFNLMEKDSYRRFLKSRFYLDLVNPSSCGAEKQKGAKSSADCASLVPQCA
# MrgX1 ag: agonists of human MrgX1 receptor, primary screen, HEK293 cells, Fluo-4 calcium flux. B-score at 10 µM. Fluo-4 calcium fluorescence, agonist mode; hits give high values. 310,000 compounds, 0.44% hits;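 active means calcium response B-score plate-corrected fluorescence ratio at least 3 library SD, with starting fluorescence B-score inside 5 SD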
# Target sequence (Q96LB2 whole entry, looked up): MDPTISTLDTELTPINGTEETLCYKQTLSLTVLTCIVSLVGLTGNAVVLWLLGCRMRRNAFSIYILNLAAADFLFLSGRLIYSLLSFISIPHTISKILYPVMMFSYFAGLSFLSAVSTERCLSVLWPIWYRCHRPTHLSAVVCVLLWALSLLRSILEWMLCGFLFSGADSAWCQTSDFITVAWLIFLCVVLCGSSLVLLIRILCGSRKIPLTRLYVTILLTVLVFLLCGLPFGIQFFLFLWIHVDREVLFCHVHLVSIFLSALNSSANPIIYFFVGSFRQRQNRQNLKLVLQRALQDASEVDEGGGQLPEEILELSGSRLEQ
#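 Assay system: MrgX1-expressing HEK293 cells / Amount: fifteen thousand cells per well / Doses: test compound in the initial addition of three / Timing: cells plated overnight, dye loaded 0.5 h 37 °C, 0.5 h room temperature / Technique: kinetic calcium dye fluorescence, Fluo-4 NW / Control set: positive and negative controls per plate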
# RGS4 act: RGS4 potentiators or activators, primary screen, cell-based, HEK293 M3R inducible RGS4, calcium flux. 310,000 compounds, 0.92% hits. carbachol calcium flux Fluo4; hits give low values. B-score at 10 µM. AID 463111, 2010;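 active means B-score of the integrated calcium signal more than 4 SD below the library mean, with starting fluorescence not abnormally high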;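 further: negative B-score means reduced calcium response which marks RGS4 activation or potentiation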
#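 test system = HEK293 cells with stable M3R and inducible RGS4 | schedule = recording 10 s baseline at 1 Hz, 100 s post-agonist | technique = Fluo4-AM (2 µM) calcium-flux fluorescence, kinetic read | measure = Agonist-evoked peak-minus-minimum fluorescence over baseline, integrated ratio, B score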
# MrgX1 antag: antagonists of human MrgX1 receptor, primary screen, HEK293 cells, Fluo-4 calcium flux. Mas-related G-protein coupled receptor member X1 (Homo sapiens), Q96LB2. BAM8-22 antagonism; hits give low values. B-score at 10 µM. 310,000 compounds, 1.3% hits;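 active means calcium-response B-score plate-corrected more than 3 library SD below zero, starting fluorescence within 5 deviations, no agonist response on first addition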;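 further: peak minus trough fluorescence over baseline after final BAM8-22 challenge near maximal dose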
# MrgX1 PAM: positive allosteric modulators of MrgX1, primary screen, HEK293 cells, Fluo-4 calcium flux | AID 588675, 2011 | FDSS; hits give high values | 310,000 compounds, 0.63% hits | B-score at 10 µM | Mas-related G-protein coupled receptor member X1 (Homo sapiens), Q96LB2;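 active means plate-corrected calcium response at least 3 library SD above typical, normal starting fluorescence, not activating the receptor alone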;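 further: compound read alongside a low EC10 to EC30 dose of BAM8-22 agonist; peak minus trough fluorescence over baseline measured at the second addition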
# MrgX1 PAM conf: MrgX1 positive allosteric modulators, duplicate retest, confirmation, HEK293 cells, Fluo-4 calcium flux; shares compounds with MrgX1 PAM; Fluo-4 calcium fluorescence, FDSS; activation (ratio percentage), % at 10 µM; 1,200 compounds, 13% hits; AID 602413, 2012;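 active means ratio at least 3 SD above the weak peptide control, stable starting fluorescence, no direct agonism earlier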;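 further: compound followed by low BAM8-22 agonist challenge near EC20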
# HEK293 Ca flux: nonspecific calcium signal in parental HEK293, confirmation, counter-screen for MrgX1 antagonist project, parental HEK293 cells, Fluo-4 calcium flux; 4,000 compounds, 2% hits; Fluo-4 calcium fluorescence, FDSS; fluorescence ratio F(max-min)/F0 at 10 µM; shares compounds with MrgX1 antag;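 active means duplicate-averaged calcium fluorescence ratio at least three times the standard deviation of buffer wells, a nonspecific response in parental cells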
# HEK293 Ca counter: calcium response in parental HEK293 cells, primary screen, counter-screen for MrgX1 allosteric activator project, cell-based, Fluo-4 calcium flux, duplicate. shares compounds with MrgX1 antag. Fluo-4 fluorescence ratio; hits give high values. fluorescence ratio F(max-min)/F0 at 10 µM. 4,000 compounds, 0.4% hits. AID 624114, 2012;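 active means calcium fluorescence ratio, averaged over duplicates, at least 3 SD of the buffer-well ratio, meaning a nonspecific response in receptor-free cells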;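 further: untransfected parental HEK293 lacking MrgX1 used as counterscreen for MrgX1 allosteric activators; fluorescence change taken during the second addition on a kinetic imager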
# HEK293 Ca cntr2: calcium response in parental HEK293 cells, primary screen, counter-screen for MrgX1 agonist project, cell-based, Fluo-4 calcium flux, duplicate, agonist mode | fluorescence ratio F(max-min)/F0 at 10 µM | AID 624115, 2012 | 4,000 compounds, 8.7% hits | Fluo-4 calcium fluorescence (FDSS); hits give high values | shares compounds with MrgX1 antag;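 active means calcium fluorescence ratio at least three times the spread of buffer wells, meaning a non-specific response in parental cells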
# * = called active by the depositor; i = inactive; x = not tested or not shown.
SMILES,RGS4 block,MrgX1 ag,RGS4 act,MrgX1 antag,MrgX1 PAM,MrgX1 PAM conf,HEK293 Ca flux,HEK293 Ca counter,HEK293 Ca cntr2
Cc1cc(NCc2ccccc2)nc(N2CCOCC2)n1,i,i,i,i,i,x,x,x,x
COc1cc(/C=C2\N=C(c3ccccc3)OC2=O)ccc1OC(C)=O,i,i,i,i,i,x,x,x,x
COc1cccc(C(=O)NCCn2ccc3ccccc32)c1,i,i,i,i,8.8*,i,i,i,i
COc1ccc(CCNC(=O)c2cc(-c3ccc(Cl)c(Cl)c3)oc2C)cc1,i,i,i,i,i,x,x,x,x
O=C(Nc1ccccc1N1CCOCC1)c1cccc(NS(=O)(=O)c2ccc(F)c(F)c2)c1,i,i,i,i,11*,i,i,i,i
CCOC(=O)N1CCN(c2cc(=O)n(-c3cccc(C)c3)c(=O)[nH]2)CC1,i,i,i,i,11*,i,i,i,i
Cc1c(C)n(CC(O)CN2C(=O)c3ccccc3S2(=O)=O)c2ccccc12 (configuration not stated),i,i,i,i,10*,i,i,i,i
Cc1ccc(C)c(S(=O)(=O)/N=C2\C=C(NS(=O)(=O)c3ccccc3)C(=O)c3ccccc32)c1,i,i,i,i,i,x,x,x,x
COc1ccccc1NC(=O)c1ccccc1NS(C)(=O)=O,i,i,i,i,11*,i,i,i,i
Cc1ccc(OCC(O)Cn2c3ccccc3c3ccccc32)cc1 (configuration not stated),i,i,i,i,i,x,x,x,x
CCc1ccc(OCC(=O)NC2CCCCC2)c(Br)c1,i,i,i,i,8.3*,i,i,i,i
COc1cccc(C(O)c2nc3ccccc3n2C(C)C)c1OC (configuration not stated),i,i,i,i,i,x,x,x,x
COc1ccc(-c2csc(NC(=O)CS(=O)(=O)c3ccccc3)n2)cc1,i,i,i,i,12*,6.8%*,i,i,i
CC(C)C(NS(=O)(=O)c1ccc2c(c1)Cc1cc(S(=O)(=O)NC(C(=O)O)C(C)C)ccc1-2)C(=O)O (configuration not stated),i,i,i,i,i,x,x,x,x
O=C(COC(=O)c1ccc(S(=O)(=O)NCc2ccco2)cc1)Nc1ccc(Cl)cn1,i,i,i,i,8.1*,i,i,i,i
CN(C)S(=O)(=O)c1cccc(NC(=O)c2cccc(S(=O)(=O)N3CCCCC3)c2)c1,i,i,i,i,i,x,x,x,x
CN(C)CCCN(C(=O)c1ccco1)c1nc2ccc(Br)cc2s1,i,i,i,i,6.5*,i,i,i,i
O=C(COC(=O)c1ccc2ccccc2c1O)NCC(F)(F)F,i,i,i,i,i,x,x,x,x
CCOC(=O)c1ccc2c(c1)N(CC(=O)N1CCCC1)C(=O)C(C)(C)O2,i,i,i,i,i,x,x,x,x
C/C(=N/Nc1ccc([N+](=O)[O-])cc1)c1ccc(C)cc1C,i,i,i,i,i,x,x,x,x
COc1ccc2c(c1OC)C(=O)OC2Nc1nc(-c2cc3ccccc3oc2=O)cs1 (configuration not stated),i,i,i,i,i,x,x,x,x
O=C1NCC(c2ccccc2)C1C(=O)N/N=C\c1ccc(-c2cccc(Cl)c2Cl)o1 (configuration not stated),i,i,i,i,i,x,x,x,x
COc1ccc(S(=O)(=O)N2CCOC2CNC(=O)C(=O)NCCN2CCOCC2)cc1 (configuration not stated),i,i,i,i,i,x,x,x,x
O=S(=O)([N-]c1nc2ccccc2nc1-n1cc[n+](Cc2ccccc2)c1)c1ccc(Br)cc1,i,i,i,i,i,x,x,x,x
Cc1nc(Nc2ccccc2F)c2oc3ccccc3c2n1,i,i,i,i,7*,i,i,i,i
SMILES,RGS4 block,MrgX1 ag,RGS4 act,MrgX1 antag,MrgX1 PAM,MrgX1 PAM conf,HEK293 Ca flux,HEK293 Ca counter,HEK293 Ca cntr2
Cc1ccc2nc(-c3cccc(Br)c3)cc(C(=O)NC3=NCCS3)c2c1,i,i,i,i,31*,i,i,i,i
CC(=O)N(c1ccccc1C)S(=O)(=O)c1ccc(Cl)cc1,i,i,i,i,8.7*,i,i,i,i
Cn1c(-c2c(N)n(-c3ccccc3)c3nc4ccccc4nc23)nc2ccccc21,i,i,i,i,i,x,x,x,x
Cc1ccc(-n2ncc3c2CCCC3NC(=O)CCc2c(C)noc2C)cc1C (configuration not stated),i,i,i,i,i,x,x,x,x
CCc1ccc(Oc2cc(Cl)nc(N)n2)cc1,i,i,i,i,12*,i,i,i,i
CCOc1ccccc1NC(=O)C(NCC1(N2CCCCC2)CCCCC1)c1ccccc1 (configuration not stated),i,i,i,i,i,x,x,x,x
CCn1c(=S)sc2c(=O)n(CC(=O)NCCCc3ccccc3)c(C)nc21,i,i,i,i,i,x,x,x,x
Nc1nc(CCl)nc(N(c2ccccc2)c2ccccc2)n1,i,i,i,i,10*,i,i,i,i
Cc1nc2c(C#N)cnn2c2c1CCN2CC1CCCO1 (configuration not stated),i,i,i,i,7.2*,i,i,i,i
Cc1ccc(Nc2nc3ccccc3s2)c(C)c1,i,i,i,i,7*,i,i,i,i
CN(C)CCCN(C(=O)c1ccc(S(=O)(=O)N2CCc3ccccc3C2)cc1)c1nc2ccc(F)cc2s1,i,i,i,i,i,x,x,x,x
